Assay results as given in ChEMBL document CHEMBL1143563, “Enantiospecificity of glutamate carboxypeptidase II inhibition” (J Med Chem, 2005).

What was measured:
Rattus norvegicus = species on record: Rattus norvegicus; assay: Neuroprotective effect against ischemic injury with median effective concentration in rat; assay type: functional
Method in brief: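 Cerebral ischemia was simulated in a cell culture model by exposing rat cortical cultures to potassium cyanide and 2-deoxyglucose. Neuroprotection against this injury was reported as a median effective concentration.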

[1] = In vitro inhibition of N-acetyl-L-aspartyl-[3H]L-glutamate binding to Glutamate carboxypeptidase II
Method in brief: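 Purified recombinant GCP II was incubated with radiolabelled substrate N-acetyl-L-aspartyl-[3H]-L-glutamate, and inhibition was reported as IC50. Values are mean ± SD of at least triplicate experiments; where only two experiments were run, the value is the mean of the duplicates.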

SMILES | EC50 (Rattus norvegicus) | IC50 [1]
O=C(O)CC[C@H](CP(=O)(O)O)C(=O)O | 0.2 nM | 
O=C(O)CC[C@@H](CP(=O)(O)Cc1c(F)c(F)c(F)c(F)c1F)C(=O)O | 410 nM | 1400 nM
O=C(O)CC[C@@H](CP(=O)(O)O)C(=O)O | 70 nM | 
O=C(O)CC[C@H](CP(=O)(O)Cc1c(F)c(F)c(F)c(F)c1F)C(=O)O | 4.1 nM | 34 nM
O=C(O)CCC(CP(=O)(O)O)C(=O)O (centres undefined) | 1.2 nM | 
O=C(O)CCC(CCCS)C(=O)O (racemic) | 13 nM | 
O=C(O)CCC(CP(=O)(O)Cc1c(F)c(F)c(F)c(F)c1F)C(=O)O (racemic) | 9.5 nM | 
